What all share (assay type): cell-based
The target of assay [1] is Muscarinic acetylcholine receptor M3 (Homo sapiens, UniProt P20309). The assay can be described thus: Inhibition of [3H]NMS binding to human muscarinic acetylcholine receptor M3 in transfected CHO cells. In short, it runs like this: (§1)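 Membranes from CHO-K1 cells expressing one human muscarinic subtype, harvested at 70-90% confluency. Incubated in 10 mM Na+/K+ PO4 pH 7.4 with 0.1 nM [3H]NMS and test compound for 120 min at 25 °C; atropine defined nonspecific binding. Filtration and scintillation counting. IC50 by logit fit, Ki by Cheng–Prusoff with KD (nM) M1 1.28, M2 0.85, M3 0.94, M4 3.10, M5 0.79. At least three tests, geometric mean.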

In assay [2] the target is T1, Muscarinic acetylcholine receptor M5 (Homo sapiens, UniProt P08912).
T1 sequence (P08912 whole entry): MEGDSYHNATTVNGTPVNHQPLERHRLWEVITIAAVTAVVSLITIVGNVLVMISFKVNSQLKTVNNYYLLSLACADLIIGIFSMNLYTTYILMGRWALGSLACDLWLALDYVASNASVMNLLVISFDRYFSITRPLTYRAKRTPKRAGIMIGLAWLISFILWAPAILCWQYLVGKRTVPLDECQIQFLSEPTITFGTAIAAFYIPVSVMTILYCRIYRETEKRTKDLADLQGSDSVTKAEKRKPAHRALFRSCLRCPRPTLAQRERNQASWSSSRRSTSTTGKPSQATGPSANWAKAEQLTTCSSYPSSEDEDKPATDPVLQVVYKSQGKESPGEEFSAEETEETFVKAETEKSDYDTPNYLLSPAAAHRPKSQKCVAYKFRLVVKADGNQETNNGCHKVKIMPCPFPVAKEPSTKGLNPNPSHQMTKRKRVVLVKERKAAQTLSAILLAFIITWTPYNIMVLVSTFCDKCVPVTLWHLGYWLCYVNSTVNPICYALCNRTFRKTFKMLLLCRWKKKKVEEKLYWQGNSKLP
In words: Inhibition of [3H]NMS binding to human muscarinic acetylcholine receptor M5 in transfected CHO cells. In short, it runs like this:
as §1

In assay [3] the target is T2, Muscarinic acetylcholine receptor M2 (Homo sapiens, UniProt P08172).
T2 sequence (P08172 whole entry): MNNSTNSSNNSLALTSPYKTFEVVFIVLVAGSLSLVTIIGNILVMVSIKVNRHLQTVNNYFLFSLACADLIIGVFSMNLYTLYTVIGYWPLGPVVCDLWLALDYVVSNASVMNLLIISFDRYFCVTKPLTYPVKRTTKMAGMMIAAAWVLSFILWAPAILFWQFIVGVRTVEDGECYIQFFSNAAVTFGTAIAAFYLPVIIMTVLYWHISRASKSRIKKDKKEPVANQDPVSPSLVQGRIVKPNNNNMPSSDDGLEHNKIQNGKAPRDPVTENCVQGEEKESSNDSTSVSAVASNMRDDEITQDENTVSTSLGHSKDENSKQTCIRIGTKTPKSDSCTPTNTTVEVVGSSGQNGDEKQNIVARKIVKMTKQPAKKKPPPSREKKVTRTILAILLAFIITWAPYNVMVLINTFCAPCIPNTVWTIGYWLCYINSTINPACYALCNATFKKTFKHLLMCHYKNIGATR
In words: Inhibition of [3H]-NMS binding to human muscarinic acetylcholine receptor M2 in transfected CHO cells. The method, boiled down: as §1

The target of assay [4] is T3, Muscarinic acetylcholine receptor M4 (Homo sapiens, UniProt P08173).
T3 sequence (P08173 whole entry): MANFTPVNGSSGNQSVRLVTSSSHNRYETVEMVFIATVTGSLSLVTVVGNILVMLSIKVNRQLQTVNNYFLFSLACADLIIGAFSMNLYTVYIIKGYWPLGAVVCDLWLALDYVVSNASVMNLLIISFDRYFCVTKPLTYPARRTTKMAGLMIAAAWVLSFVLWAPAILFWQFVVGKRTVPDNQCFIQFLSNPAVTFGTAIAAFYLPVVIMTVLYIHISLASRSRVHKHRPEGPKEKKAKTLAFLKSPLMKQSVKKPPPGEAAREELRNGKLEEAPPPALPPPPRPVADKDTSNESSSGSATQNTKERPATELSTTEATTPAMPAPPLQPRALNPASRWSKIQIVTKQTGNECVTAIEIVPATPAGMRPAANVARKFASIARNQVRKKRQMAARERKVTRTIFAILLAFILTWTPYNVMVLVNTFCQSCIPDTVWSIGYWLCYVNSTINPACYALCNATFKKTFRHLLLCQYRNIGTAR
The assay can be described thus: Inhibition of [3H]NMS binding to human muscarinic acetylcholine receptor M4 in transfected CHO cells. In short, it runs like this:
as §1

Assay [5] addresses T4, Muscarinic acetylcholine receptor M1 (Homo sapiens, UniProt P11229).
T4 sequence (P11229 whole entry): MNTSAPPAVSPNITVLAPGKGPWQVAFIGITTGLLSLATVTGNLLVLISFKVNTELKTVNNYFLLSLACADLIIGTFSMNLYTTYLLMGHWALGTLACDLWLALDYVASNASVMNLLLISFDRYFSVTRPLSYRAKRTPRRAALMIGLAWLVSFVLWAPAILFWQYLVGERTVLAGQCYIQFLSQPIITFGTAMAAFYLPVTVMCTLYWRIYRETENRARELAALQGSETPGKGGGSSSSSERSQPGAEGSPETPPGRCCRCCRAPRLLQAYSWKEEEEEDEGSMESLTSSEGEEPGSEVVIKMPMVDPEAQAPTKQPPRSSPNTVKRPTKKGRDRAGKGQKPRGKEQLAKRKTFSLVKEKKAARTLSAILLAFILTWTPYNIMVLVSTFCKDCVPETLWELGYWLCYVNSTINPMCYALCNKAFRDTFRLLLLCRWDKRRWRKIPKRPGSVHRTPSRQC
In words: Inhibition of [3H]NMS binding to human muscarinic acetylcholine receptor M1 in transfected CHO cells. The method, boiled down:
as §1

Results on 24 molecules are retold here after ChEMBL document CHEMBL1135505, “Synthesis and pharmacology of benzoxazines as highly selective antagonists at M(4) muscarinic receptors” (J Med Chem, 2002).

Muscarinic acetylcholine receptor M3, sequence (P20309 whole entry): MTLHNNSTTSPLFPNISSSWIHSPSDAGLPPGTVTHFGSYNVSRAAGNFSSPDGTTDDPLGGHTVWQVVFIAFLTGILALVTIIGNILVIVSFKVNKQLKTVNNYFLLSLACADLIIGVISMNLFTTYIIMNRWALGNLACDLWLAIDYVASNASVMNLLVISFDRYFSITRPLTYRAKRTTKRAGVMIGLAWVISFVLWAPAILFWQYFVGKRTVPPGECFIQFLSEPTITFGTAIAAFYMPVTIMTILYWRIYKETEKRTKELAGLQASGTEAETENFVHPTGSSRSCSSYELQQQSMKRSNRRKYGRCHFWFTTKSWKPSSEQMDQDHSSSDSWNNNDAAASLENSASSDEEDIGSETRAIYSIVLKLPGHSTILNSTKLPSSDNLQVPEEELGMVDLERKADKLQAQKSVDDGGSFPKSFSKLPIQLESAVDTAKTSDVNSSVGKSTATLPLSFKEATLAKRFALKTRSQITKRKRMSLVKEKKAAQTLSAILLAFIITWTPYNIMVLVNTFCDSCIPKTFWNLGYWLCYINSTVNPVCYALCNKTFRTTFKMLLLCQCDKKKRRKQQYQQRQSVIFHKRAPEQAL

What is called Ki is the dissociation constant of the complex between target and ligand, obtained from inhibition or displacement. In the case of `COc1ccc2c(c1)CCN1Cc3c(ccc4[nH]c(C)c(Cc5ccccc5)c34)OC21` (stereo not given), the Ki in assay [1] was 2040 nM; in assay [2], 1120 nM; in assay [3] it was 5370 nM; in assay [4], 1350 nM; in assay [5], 2510 nM.
Regarding `CCOC(=O)c1c(C)[nH]c2ccc3c(c12)CN1CCc2cccc(Cl)c2C1O3` (stereo not given), the Ki in assay [1] was 5130 nM; in assay [2], 4790 nM; in assay [3], 2450 nM; in assay [4] it was 1950 nM; in assay [5], more than 4370 nM.
`CCCc1c(C(=O)OCC)c2c3c(ccc2n1C)OC1c2ccc(SC)cc2CCN1C3` (stereo not given): the Ki was 229 nM in assay [1]; 1700 nM in assay [2]; 3800 nM in assay [3]; 2 nM in assay [4]; 3310 nM in assay [5].
With `CCOC(=O)c1c(C)n(C)c2ccc3c(c12)CN1CCc2cc(OC)ccc2C1O3` (stereo not given), the Ki was 912 nM in assay [1]; 3720 nM in assay [2]; 513 nM in assay [3]; 15.1 nM in assay [4]; 2000 nM in assay [5].
As for `COC(=O)c1c(C)n(C)c2ccc3c(c12)CN1CCc2cc(OC)ccc2C1O3` (stereo not given), the Ki is 398 nM in assay [1]; 3630 nM in assay [2]; 417 nM in assay [3]; 191 nM in assay [4]; 1170 nM in assay [5].
As to `CCOC(=O)c1c(CC)[nH]c2ccc3c(c12)CN1CCc2cc(OC)ccc2C1O3` (stereo not given), the Ki in assay [1] was 91.2 nM; in assay [2], 3090 nM; in assay [3], 1350 nM; in assay [4] it was 3.98 nM; in assay [5], 2190 nM.
Regarding `CCOC(=O)c1c(C)[nH]c2ccc3c(c12)CN1CCc2cc(OC)ccc2C1O3` (stereo not given), the Ki is 257 nM in assay [1]; 3390 nM in assay [2]; 537 nM in assay [3]; 7.08 nM in assay [4]; 1320 nM in assay [5].
Take `CCOC(=O)c1c(C)[nH]c2ccc3c(c12)CN1CCc2cc(SC)ccc2C1O3` (stereo not given): the Ki in assay [1] was 229 nM; in assay [2] it was 1950 nM; in assay [3] it was 2190 nM; in assay [4] it was 7.08 nM; in assay [5] it was 1780 nM.
As for `CCCc1c(C(=O)OCC)c2c3c(ccc2n1C)OC1c2ccc(OC)cc2CCN1C3` (stereo not given), the Ki in assay [1] was 70.8 nM; in assay [2], 3390 nM; in assay [3] it was 513 nM; in assay [4] it was 2 nM; in assay [5] it was 1320 nM.
Turning to `CCN(C)C(=O)c1c(C)[nH]c2ccc3c(c12)CN1CCc2cc(OC)ccc2C1O3` (stereo not given), the inhibition constant (Ki) in assay [1] is 15500 nM; in assay [2] it was 19500 nM; in assay [3] it was 4070 nM; in assay [4], 9770 nM; in assay [5], 21900 nM.
In the same order, the values of `CCCc1[nH]c2ccc3c(c2c1C(=O)OCC)CN1CCc2cc(OC)ccc2C1O3` (stereo not given) are 70.8 nM, 2240 nM, 1070 nM, 2 nM and 2040 nM.
In the same order, the values of `COc1ccc2c(c1)CCN1Cc3c(ccc4[nH]c(C)c(-c5nc(C)no5)c34)OC21` (stereo not given) are 3090 nM, 6170 nM, 2190 nM, 61.7 nM and 7590 nM.
`CCCCc1[nH]c2ccc3c(c2c1C(=O)OCC)CN1CCc2cc(OC)ccc2C1O3` (stereo not given): the Ki in assay [1] was 151 nM; in assay [2], 11200 nM; in assay [3] it was 339 nM; in assay [4], 1 nM; in assay [5], 13200 nM.
On to `CCOC(=O)c1c(CC)n(C)c2ccc3c(c12)CN1CCc2cc(OC)ccc2C1O3` (stereo not given), for which the Ki in assay [1] was 219 nM; in assay [2] it was 3090 nM; in assay [3], 708 nM; in assay [4], 3.02 nM; in assay [5] it was 1510 nM.
For the molecule `C=CCOC(=O)c1c(C)[nH]c2ccc3c(c12)CN1CCc2cc(OC)ccc2C1O3` (stereo not given), the Ki in assay [1] is 407 nM; in assay [2], 2240 nM; in assay [3], 1070 nM; in assay [4], 15.1 nM; in assay [5], 1320 nM.
In the same order, the values of `C=CCOC(=O)c1c(C)n(Cc2ccc(OC)cc2)c2ccc3c(c12)CN1CCc2cc(OC)ccc2C1O3` (stereo not given) are 676 nM, 501 nM, 240 nM, 72.4 nM and 200 nM.
For `CCCCc1[nH]c2ccc3c(c2c1C(=O)OCC)CN1CCc2cc(SC)ccc2C1O3` (stereo not given), the Ki in assay [1] was 339 nM; in assay [2], 1480 nM; in assay [3], 2190 nM; in assay [4] it was 3.02 nM; in assay [5], 871 nM.
Take `CCCCCCc1[nH]c2ccc3c(c2c1C(=O)OCC)CN1CCc2cc(OC)ccc2C1O3` (stereo not given): the Ki was 282 nM in assay [1]; more than 28200 nM in assay [2]; 4570 nM in assay [3]; 14.1 nM in assay [4]; 3090 nM in assay [5].
Regarding `CCOC(=O)c1c(C)[nH]c2ccc3c(c12)CN1CCc2cc(O)ccc2C1O3` (stereo not given), the Ki in assay [1] was 25700 nM; in assay [2], more than 28200 nM; in assay [3], more than 26900 nM; in assay [4] it was more than 12300 nM; in assay [5], more than 21900 nM.
Take `CCCCOC(=O)c1c(C)[nH]c2ccc3c(c12)CN1CCc2cc(OC)ccc2C1O3` (stereo not given): the Ki was 1020 nM in assay [1]; 2510 nM in assay [2]; 2340 nM in assay [3]; 67.6 nM in assay [4]; 1320 nM in assay [5].
With `CCOC(=O)c1c(CC)n(Cc2ccccc2)c2ccc3c(c12)CN1CCc2cc(OC)ccc2C1O3` (stereo not given), the Ki is 50.1 nM in assay [1]; 479 nM in assay [2]; 372 nM in assay [3]; 97.7 nM in assay [4]; 363 nM in assay [5].
On to `CCOC(=O)c1c(C)n(CC)c2ccc3c(c12)CN1CCc2cc(OC)ccc2C1O3` (stereo not given), for which the Ki in assay [1] was 263 nM; in assay [2], 2510 nM; in assay [3] it was 219 nM; in assay [4], 110 nM; in assay [5], 1320 nM.
`COc1ccc2c(c1)CCN1Cc3c(ccc4[nH]c(C)c(C(=O)OCc5ccccc5)c34)OC21` (stereo not given): the Ki is 1380 nM in assay [1]; 1120 nM in assay [2]; 1350 nM in assay [3]; 72.4 nM in assay [4]; 1170 nM in assay [5].
`CCCCCc1[nH]c2ccc3c(c2c1C(=O)OCC)CN1CCc2cc(OC)ccc2C1O3` (stereo not given): the Ki in assay [1] is 457 nM; in assay [2], 5370 nM; in assay [3] it was 7240 nM; in assay [4], 11 nM; in assay [5], 20400 nM.
